# Source: PubChem
# UBC13 inh: inhibitors of human UBC13 polyubiquitin chain formation | P61088 | TR-FRET | inhibition, % at 20 µM | 330,000 tested, 0.47% active | AID 485273; in the data active = inhibition above about 45%, passing the limit was not always enough; inconclusive = no clear call, values can overlap the other calls
# Target sequence (P61088 whole entry, looked up): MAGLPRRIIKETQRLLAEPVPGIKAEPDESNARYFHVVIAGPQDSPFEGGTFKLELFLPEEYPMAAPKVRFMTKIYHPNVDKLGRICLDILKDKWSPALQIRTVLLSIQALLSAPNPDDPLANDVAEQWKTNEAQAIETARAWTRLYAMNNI
# MEKK2mut PB1 HTS: signal of MEK5 binding to mutant human MEKK2 PB1 domain. bead flow cytometry, Alexa488-MEK5 binding to MEKK2 mutant. percent response, % at 10 µM. 290,000 tested, 0.35% active. AID 1530; in the data active = percent response above about 24%, passing the limit was not always enough
# MEKK2wt PB1 HTS: raises or lowers MEK5 binding to wildtype human MEKK2 PB1 domain; 290,000 tested, 1.1% active; bead flow cytometry, Alexa488-MEK5 binding to MEKK2 WT; actives lie on both sides; binding response (% of control), % at 10 µM; Q9Y2U5; AID 1531; in the data active = binding response below about 67% or above about 130%; inconclusive = no clear call, values can overlap the other calls; inactive = in between
# MEKK3 PB1 HTS: MEKK3-MEK5 PB1 interaction, increase or decrease; Q99759; bead-based flow cytometry, Alexa488-MEK5 binding to MEKK3; actives lie on both sides; 0 = blocked by unlabeled MEK5, 100 = vehicle; binding response (% of control), % at 10 µM; 290,000 tested, 1.4% active;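 active = binding response more than 3 SD above or below the average of its plate-row segment, actives on both sides; inconclusive = wells at one plate position flagged as instrument error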;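 note: Alexa488 bead fluorescence after subtracting the streptavidin-only scavenger bead signal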
# Apaf-1 inh: blocks human Apaf-1 apoptosome activity; reconstituted apoptosome caspase-3 activity, DEVD-Rh110 fluorescence; inhibition, % at 20 µM; 330,000 tested, 0.71% active; active = inhibition of at least 40% at 20 µM;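 note: plate controls were DMSO wells for no effect and DEVD-CHO caspase inhibitor wells for full effect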
#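 Material: reconstituted apoptosome with Apaf-1, cytochrome c, caspase-9, procaspase-3, dATP. Technique: Rh110 fluorescence intensity. Buffer or medium: pH 7.5 Hepes buffer with CHAPS, BSA, DTT. Times: 30 min plus 50 min, RT.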
# Pemphigus Ab inh: human desmoglein-3 autoantibody binding inhibition; DSG3-coupled beads, scFv-anti-DSG3-GFP binding, flow cytometry; stronger effect = lower value; binding (percent of control), % at 10 µM; 310,000 tested, 0.48% active;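 active = binding more than 3 SD below its plate's average and above zero; inconclusive = below that plate limit but binding exactly zero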;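 note: hits lower antibody fragment binding to DSG3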
# Casp3 UBC13 ctr: caspase-3 inhibition (UBC13 counter-screen) | inhibition, % at 20 µM | shares compounds with UBC13 inh | 1,400 tested, 4% active | Recombinant caspase-3, Caspase-Glo 3/7 luminescence, 60 min | AID 488856;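 active = mean inhibition across replicates above about 26%, limit read from the data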;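 note: plate controls were DMSO with caspase-3 for no effect and DMSO wells lacking enzyme for full effect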
# Target sequence (P42574 whole entry, looked up): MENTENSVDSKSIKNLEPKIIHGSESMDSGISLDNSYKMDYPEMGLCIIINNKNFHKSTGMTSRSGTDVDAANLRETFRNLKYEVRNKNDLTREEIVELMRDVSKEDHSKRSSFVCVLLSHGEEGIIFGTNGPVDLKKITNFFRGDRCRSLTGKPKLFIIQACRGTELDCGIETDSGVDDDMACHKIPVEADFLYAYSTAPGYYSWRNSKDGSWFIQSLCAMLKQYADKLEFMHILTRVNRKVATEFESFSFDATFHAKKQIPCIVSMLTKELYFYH
# UBC13 conf: confirmation of human UBC13 polyubiquitin inhibitors; inhibition, % at 10 µM; AID 488859; 1,400 tested, 68% active; shares compounds with UBC13 inh; UBC13 polyubiquitination, TR-FRET, biochemical; in the data active = inhibition above about 45%; inconclusive = no clear call, values can overlap the other calls
# Active calls of the source: *; ? = inconclusive; / = not tested or not shown. Only some compounds are listed: those with a hit (about 3.2% of all), similar ones and a draw of the others.
SMILES,UBC13 inh,MEKK2mut PB1 HTS,MEKK2wt PB1 HTS,MEKK3 PB1 HTS,Apaf-1 inh,Pemphigus Ab inh,Casp3 UBC13 ctr,UBC13 conf
O=C(NNC(=O)C1CCN(S(=O)(=O)c2ccc(Cl)cc2)CC1)c1ccc(S(=O)(=O)N2CCCCC2)cc1,56.5*,-2.0,96.0,92.0,5.7,84.2,6.9,52.1*
O=C(NCCCN1CCN(c2ccc(F)cc2)CC1)C1CCCN(c2ncnc3c2nc2n3CCCCC2)C1 (stereo unspecified),82.9*,9.0,118.0,100.0,8.6,101.1,0.6,106.7*
C/C(=N\NC(=O)CSCc1ccc([N+](=O)[O-])cc1)c1ccccc1,91.2*,9.0,101.0,102.0,4.7,99.2,3.2,109.4*
Cc1cccc(OCc2n(CC(=O)OC3CC(C)CCC3C(C)C)c3ccccc3[n+]2C)c1 (stereo unspecified),59.2*,30.0,183.0*,103.0,50.3*,102.2,5.5,91.8*
CC(Sc1nnc(Cc2ccccc2)n1C)C(=O)NC1CC1 (stereo unspecified),-13.0,/,/,/,5.4,98.2,/,/
CCN(CC)CCNC(=S)Nc1ccc2nc(N3CCCC3)cc(C)c2c1,-12.5,-2.0,103.0,112.0,11.8,74.8,/,/
CCOc1ccc(C(C(=O)NCC2CCCO2)N(C(=O)c2snc(C(N)=O)c2N)c2ccccc2F)cc1 (stereo unspecified),47.8*,0.0,98.0,100.0,13.7,111.8,-0.1,48.1*
CCN1CCN(C(=O)c2cc3c(s2)-c2c(C)cccc2OC3)CC1,79.5*,7.0,124.0,106.0,1.1,109.7,53.5*,75.7*
Cc1[nH]c2c(ccc3cccnc32)c1C,2.7,-3.0,89.0,91.0,-4.2,97.8,/,/
O=C(Nc1cccc2nsnc12)c1ccc(-c2cccc(Cl)c2)o1,48.9*,-3.0,91.0,100.0,39.8,96.3,31.5*,7.9
CCCC(=O)Nc1nc(C)c(-c2csc(Nc3cc(OC)ccc3OC)n2)s1,1.3,-3.0,99.0,101.0,-11.7,100.0,/,/
CCOc1ccc(N(C(=O)c2snc(C(N)=O)c2N)C(C(=O)NCC2CCCO2)c2ccc(C)o2)cc1 (stereo unspecified),74.2*,7.0,100.0,104.0,3.9,/,-0.2,81.7*
CC(=O)NC(c1ccco1)c1cc(Cl)c2ccccc2c1O (stereo unspecified),47.1*,/,/,/,16.1,99.8,-1.9,36.8
CCC1CCCCN1CCCNC(=O)C1CCN(c2ncnc3c2nc2n3CCCCC2)CC1 (stereo unspecified),52.9*,-1.0,100.0,97.0,9.1,100.2,-3.7,62.7*
CCc1ccc(/C=C2\SC(=S)N(CCCC(=O)Nc3cc(C)on3)C2=O)cc1,/,/,/,/,/,99.9,/,/
CCCC(=O)Nc1nnc(SCC(=O)NC2CC2)s1,3.1,-2.0,103.0,100.0,-1.1,104.8,/,/
CCCN(CC(=O)Nc1ccccc1C)C(=O)C1CC(=O)N(c2ccccc2OCC)C1 (stereo unspecified),/,/,/,/,/,104.3,/,/
Cc1ccc(-n2nc3c4c(cccc4c2=O)-c2ccccc2-3)cc1,45.7*,3.0,102.0,108.0,15.6,99.0,8.5,38.6
O=C1CCC/C=C/C[C@H](CC(=O)N(CCO)Cc2ccccc2)C(=O)N[C@@H](Cc2ccccc2)CO1,-2.5,/,/,/,7.4,100.6,/,/
O=C(COC(=O)c1ccccc1O)NC12CC3CC(CC(C3)C1)C2,4.1,/,/,/,5.1,/,/,/
